Experimental data of several laboratories.
Protocols differ between the studies behind these lines.
Organism: Staphylococcus aureus
Effect on: microbial growth

SMILES | method | strain | time | setting | MIC
O=C1/C(=C/c2ccc3ccccc3c2O)NC(=S)N1c1ccccc1 | broth dilution | ATCC6538 | – | – | 22 µg/mL
CCCCCCC#Cc1cncc(-c2nnc(SCc3cc([N+](=O)[O-])cc([N+](=O)[O-])c3)n2CCCN)c1 | broth dilution | MRSA | – | – | 8 to 16 µg/mL
CC(=O)C1=NN(c2ccccc2)C(=C(C#N)C(=O)c2ccc(Nc3cnccn3)cc2)S1 | broth dilution | ATCC25923 | – | – | 50 µg/mL
CCCCCCCCCCCC[N+](C)(C)Cc1ccccc1 | – | ATCC33591 MRSA | – | drug-resistant strain | 32 µM
CC1(C)S[C@@H]2[C@H](NC(=O)[C@H](N)c3ccc(O)cc3)C(=O)N2[C@H]1C(=O)O | broth dilution | USA300 | – | – | 64 µg/mL
Cc1ccc2[nH]nc(-c3nnc(Nc4ccc(Cl)c(Br)c4)s3)c2c1 | – | ATCC29213 | – | – | 204 µg/mL
CCCCCCCCN=c1ccn(CCCCCCCCCCn2ccc(=NCCCCCCCC)cc2)cc1 | – | MSSA | – | – | 0.5 µM
Cc1ccc2[nH]nc(-c3nnc(Nc4ccc(Cl)c(Cl)c4)s3)c2c1 | – | ATCC29213 | – | – | 97.5 µg/mL
CCCCCCC#Cc1cncc(-c2nnc(SCc3cc(C(F)(F)F)cc(C(F)(F)F)c3)n2CCCN)c1 | broth dilution | ATCC29213 | – | – | 4 µg/mL
CC(=O)NC[C@H]1CN(c2ccc(N3CCOCC3)c(F)c2)C(=O)O1 | – | MRSA | – | – | 1 µg/mL
CN(C)[C@@H]1C(O)=C(C(N)=O)C(=O)[C@@]2(O)C(O)=C3C(=O)c4c(O)cccc4[C@@](C)(O)[C@H]3C[C@@H]12 | broth dilution | ATCC25923 | 16 h | – | 3.1 µM
COc1cc2cc(CNCCC3CCN(C4CCCC4)CC3)c(SCc3ccccc3)nc2c(OC)c1OC | broth dilution | – | – | – | > 128 µg/mL
CC(=O)C1=NN(c2ccc([N+](=O)[O-])cc2)C(=C(C#N)C(=O)c2ccc(Nc3cnccn3)cc2)S1 | broth dilution | ATCC25923 | – | – | 6.25 µg/mL
Cc1ccc2[nH]nc(-c3nnc(Nc4ccc(C)c(C)c4)s3)c2c1 | – | ATCC29213 | – | – | 94.2 µg/mL
CC[C@H]1OC(=O)[C@H](C)[C@@H](O[C@H]2C[C@@](C)(OC)[C@@H](O)[C@H](C)O2)[C@H](C)[C@@H](O[C@@H]2O[C@H](C)C[C@H](N(C)C)[C@H]2O)[C@](C)(O)C[C@@H](C)/C(=N\OCOCCOC)[C@H](C)[C@@H](O)[C@]1(C)O | agar dilution | ATCC43300 | – | – | 16 µg/mL
COc1cccc(OC)c1C(=O)N[C@@H]1C(=O)N2[C@@H]1SC(C)(C)[C@@H]2C(=O)O | broth dilution | ATCCBAA44 BAA44 | – | – | > 64 µg/mL
CCCCCCC#Cc1cncc(-c2nnc(SCc3ccc(Cl)cc3)n2CCCN)c1 | broth dilution | MRSA | – | – | 4 to 8 µg/mL
CC(=O)NC[C@H]1CN(c2ccc(N3CCOCC3)c(F)c2)C(=O)O1 | broth dilution | ATCC29213 | – | – | 1 µg/mL
CC[C@H]1OC(=O)[C@H](C)[C@@H](O[C@H]2C[C@@](C)(OC)[C@@H](O)[C@H](C)O2)[C@H](C)[C@@H](O[C@@H]2O[C@H](C)C[C@H](N(C)C)[C@H]2O)[C@](C)(O)C[C@@H](C)C(=O)[C@H](C)[C@@H](O)[C@]1(C)O | broth dilution | USA300 | – | – | > 64 µg/mL
COc1ccc(N2N=C(C(C)=O)SC2=C(C#N)C(=O)c2ccc(Nc3cnccn3)cc2)cc1 | broth dilution | ATCC25923 | – | – | 6.25 µg/mL
CN[C@H](CC(C)C)C(=O)N[C@H]1C(=O)N[C@@H](CC(N)=O)C(=O)N[C@H]2C(=O)N[C@H]3C(=O)N[C@H](C(=O)N[C@H](C(=O)O)c4cc(O)cc(O)c4-c4cc3ccc4O)[C@H](O)c3ccc(c(Cl)c3)Oc3cc2cc(c3O[C@@H]2O[C@H](CO)[C@@H](O)[C@H](O)[C@H]2O[C@H]2C[C@](C)(N)[C@H](O)[C@H](C)O2)Oc2ccc(cc2Cl)[C@H]1O | agar dilution | ATCC29213 | – | – | 1 µg/mL
CN1CCN(CCNCc2cc3cc(Br)ccc3nc2SCc2ccccc2)CC1 | broth dilution | – | – | – | 16 µg/mL
CN[C@H](CC(C)C)C(=O)N[C@H]1C(=O)N[C@@H](CC(N)=O)C(=O)N[C@H]2C(=O)N[C@H]3C(=O)N[C@H](C(=O)N[C@H](C(=O)O)c4cc(O)cc(O)c4-c4cc3ccc4O)[C@H](O)c3ccc(c(Cl)c3)Oc3cc2cc(c3O[C@@H]2O[C@H](CO)[C@@H](O)[C@H](O)[C@H]2O[C@H]2C[C@](C)(N)[C@H](O)[C@H](C)O2)Oc2ccc(cc2Cl)[C@H]1O | broth dilution | MRSA | – | – | 0.67 µM
C[C@@H](O)[C@H]1C(=O)N2C(C(=O)O)=C(S[C@@H]3CN[C@H](C(=O)N(C)C)C3)[C@H](C)[C@H]12 | – | ATCC29213 MSSA | – | drug-resistant strain | 0.06 µg/mL
CC(=O)c1ccc2cc(S(=O)(=O)NCc3ccccc3)ccc2c1 | broth dilution | ATCC25923 | – | – | 40000 µg/mL
[H]/N=C(\N/C(=N/[H])NCCCCCCNC(=N)NC(=N)Nc1ccc(Cl)cc1)Nc1ccc(Cl)cc1 | – | ATCC33591 MRSA | – | drug-resistant strain | 1 µM
COc1cc2cc(CNCCN3CCN(C)CC3)c(SCc3ccccc3)nc2c(OC)c1OC | broth dilution | – | – | – | 128 µg/mL
C=C[C@]1(C)C[C@@H](OC(=O)CS[C@@H]2C[C@H]3CC[C@@H](C2)N3C)[C@]2(C)[C@H](C)CC[C@]3(CCC(=O)[C@H]32)[C@@H](C)[C@@H]1O | agar dilution | ATCC25923 | – | – | 0.0312 µg/mL
CN1CCN(CCNCc2cc3ccccc3nc2SCc2ccccc2)CC1 | broth dilution | – | – | – | 64 µg/mL
COc1c(N2C[C@@H]3CCCN[C@@H]3C2)c(F)cc2c(=O)c(C(=O)O)cn(C3CC3)c12 | agar dilution | ATCC25923 | – | – | 0.0625 µg/mL
